ChEMBL document CHEMBL4431351, “1,2-Benzisoselenazol-3(2H)-one Derivatives As a New Class of Bacterial Urease Inhibitors” (J Med Chem, 2016)
The source made the active and inactive calls. The rule behind the calls is not given here.

Assays:
[1] = biological target: T1, Urease subunit alpha/Urease subunit beta (Helicobacter pylori (strain ATCC 700392 / 26695) (Campylobacterpylori), UniProt P69996+P14916); assay: (§1) Inhibition of urease in Helicobacter pylori J99 in Brucella broth using urea as substrate after 2 hrs by Berthelot assay; assay type: protein-complex assay
T1 sequence (P69996 whole entry): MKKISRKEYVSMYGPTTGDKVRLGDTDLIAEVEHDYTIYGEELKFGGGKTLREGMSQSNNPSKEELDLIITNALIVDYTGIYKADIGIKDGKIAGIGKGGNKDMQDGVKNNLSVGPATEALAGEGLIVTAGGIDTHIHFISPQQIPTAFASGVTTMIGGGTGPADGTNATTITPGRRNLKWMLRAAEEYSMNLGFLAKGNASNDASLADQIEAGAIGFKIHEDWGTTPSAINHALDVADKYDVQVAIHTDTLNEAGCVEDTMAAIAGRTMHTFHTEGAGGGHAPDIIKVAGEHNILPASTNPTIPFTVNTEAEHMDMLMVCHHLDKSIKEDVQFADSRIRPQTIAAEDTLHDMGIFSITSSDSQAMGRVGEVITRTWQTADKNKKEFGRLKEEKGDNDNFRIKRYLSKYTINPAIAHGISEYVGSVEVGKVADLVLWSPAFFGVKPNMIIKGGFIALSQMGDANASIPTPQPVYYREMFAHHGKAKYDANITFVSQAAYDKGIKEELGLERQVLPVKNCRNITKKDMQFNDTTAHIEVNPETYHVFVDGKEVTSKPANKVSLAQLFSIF
T1 sequence (P14916 whole entry): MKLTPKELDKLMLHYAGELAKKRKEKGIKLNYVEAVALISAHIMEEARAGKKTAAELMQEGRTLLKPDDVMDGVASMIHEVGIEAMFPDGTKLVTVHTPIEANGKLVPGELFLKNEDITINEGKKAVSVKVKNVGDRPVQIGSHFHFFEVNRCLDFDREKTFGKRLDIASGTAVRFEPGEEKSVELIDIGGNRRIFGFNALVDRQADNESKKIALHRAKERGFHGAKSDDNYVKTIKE
Summary of the method: (§2)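 H. pylori J99 passaged on blood Columbia agar, microaerophilic, 37°C. Then grown 48 h in Brucella broth with 5% FBS and 1% IsoVitalex, spun once and resuspended in 10 mM PBS pH 7.2 without washing. About 1×10⁷ cfu/mL added to PBS with 5 mM urea and inhibitor. Berthelot ammonia read-out, triplicate.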

Sporosarcina pasteurii [2] = assay: Reversible inhibition of Sporosarcina pasteurii CCM 2056 urease using urea as substrate assessed as ammonia levels after 120 mins by fast dilution assay
[3] = biological target: T1, Urease subunit alpha/Urease subunit beta; assay: (§3) Inhibition of recombinant Helicobacter pylori urease expressed in Escherichia coli rosetta DE3 using urea as substrate assessed as transformed cell urea splitting activity after 2 hrs by Berthelot assay
Summary of the method: (§4)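 E. coli Rosetta pGEM::ureOP cells grown in LB with ampicillin at 37°C, induced with 0.75 mM IPTG and 0.75 mM Ni²⁺ for 24 h at 22°C, then washed thrice in PBS. Cells (1×10⁹ cfu/mL final) start the reaction in 10 mM PBS with 5 mM urea and inhibitor. Timed aliquots read by Berthelot; triplicate.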

[4] = biological target: T2, Urease subunit alpha/Urease subunit beta (Helicobacter pylori (strain ATCC 700392 / 26695) (Campylobacterpylori), UniProt P69996); assay: Inhibition of recombinant Helicobacter pylori urease expressed in Escherichia coli rosetta DE3 using urea as substrate assessed as transformed cell urea splitting activity preincubated for 2 hrs followed by substrate addition measured after 2 hrs by Berthelot assay
T2 sequence (P69996 whole entry): as the sequence (P69996 whole entry) above
T2 sequence (P14916 whole entry, further chain): as the sequence (P14916 whole entry) above
Summary of the method: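 Induced, PBS-washed E. coli Rosetta pGEM::ureOP cells (1×10⁹ cfu/mL) held 2 h with inhibitor in 10 mM PBS. Urea then added to 5 mM. Ammonia in timed aliquots measured by Berthelot assay against an inhibitor-free reference. DMF effect checked. Three repeats.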

Sporosarcina pasteurii [5] = assay: Competitive inhibition of Sporosarcina pasteurii CCM 2056 urease using urea as substrate assessed as ammonia levels after 120 mins by Lineweaver-Burk plot analysis
Summary of the method: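 Purified native S. pasteurii urease (113.5 pM final) preincubated with rising inhibitor levels in 3 mM phosphate buffer pH 7.5, 37°C, until equilibrium; urea 1–60 mM then added. Initial rates measured by phenol-hypochlorite ammonia read-out; mode and constants from Lineweaver-Burk plots using at least 5 inhibitor concentrations.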

[6] = Steady state inhibition of Sporosarcina pasteurii CCM 2056 urease using urea as substrate assessed as inhibition constant for final enzyme conformation-inhibitor complex by measuring ammonia levels after 120 mins by phenol-hypochlorite method
Summary of the method: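 S. pasteurii urease (113.5 pM final) added to stirred mixtures with 25 mM urea and varied inhibitor (water or DMF), 3 mM phosphate pH 7.5, 37°C. Ammonia sampled over 120 min by phenol-hypochlorite. Progress curves fitted to integrated slow-binding equation. Ki and Ki* derived using Km and Vmax of uninhibited enzyme.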

[7] = biological target: T2, Urease subunit alpha/Urease subunit beta; assay: Inhibition of urease in Helicobacter pylori J99 in Brucella broth using urea as substrate preincubated for 2 hrs followed by substrate addition measured after 2 hrs by Berthelot assay; assay type: protein-complex assay
Summary of the method: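 Unwashed H. pylori J99 cells from 48 h Brucella broth culture (5% FBS, 1% IsoVitalex), resuspended in 10 mM PBS pH 7.2, about 1×10⁷ cfu/mL. Cells preincubated 2 h with inhibitor before 5 mM urea was added. Timed aliquots assayed by Berthelot method; three repeats.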

[8] = biological target: T2, Urease subunit alpha/Urease subunit beta; assay: Inhibition of recombinant Helicobacter pylori urease expressed in Escherichia coli rosetta DE3 after 120 mins by Berthelot colorimetric analysis
Summary of the method: (§5)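 Homogeneous recombinant H. pylori urease purified from E. coli Rosetta (DE3) pGEM::ureOP (488 pM final) added to mixtures with rising inhibitor levels and 0.1–2.5 mM urea, 3 mM phosphate pH 7.5, 37°C. Ammonia measured by Berthelot reaction. Ki from Lineweaver-Burk plots, at least 5 inhibitor concentrations, in triplicate.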

[9] = biological target: Urease subunit alpha/Urease subunit beta (Helicobacter pylori (strain ATCC 700392 / 26695) (Campylobacterpylori)) (UniProt P69996+P14916); assay: Competitive reversible inhibition of recombinant Helicobacter pylori urease […] in transformed Escherichia coli rosetta DE3 after 120 mins by Lineweaver-Burk plot analysis; assay type: protein-complex assay; summary of the method: as §5
Sequence of Urease subunit alpha/Urease subunit beta (Helicobacter pylori (strain ATCC 700392 / 26695) (Campylobacterpylori)) (P14916 whole entry, looked up): as the sequence (P14916 whole entry) above
Sequence of Urease subunit alpha/Urease subunit beta (Helicobacter pylori (strain ATCC 700392 / 26695) (Campylobacterpylori)) (P69996 whole entry, looked up): as the sequence (P69996 whole entry) above

[10] = biological target: T2, Urease subunit alpha/Urease subunit beta; assay: as §3; summary of the method: as §4
[11] = biological target: T2, Urease subunit alpha/Urease subunit beta; assay: as §1; assay type: protein-complex assay; summary of the method: as §2

| Structure (SMILES) | IC50 [1] | reversible inhibition (qualitative) (Sporosarcina pasteurii [2]) | IC50 [3] | IC50 [4] [µM] | competitive inhibition (qualitative call) (Sporosarcina pasteurii [5]) | Ki [6] [µM] | IC50 [7] [µM] | Ki [8] [µM] | inhibition mode (competitive reversible) [9] | IC50 [10] [µM] | IC50 [11] [µM] |
| --- | --- | --- | --- | --- | --- | --- | --- | --- | --- | --- | --- |
| C[C@@H](C(=O)O)n1[se]c2ccccc2c1=O | Not Active | Active | Not Active | 196 | Active | 0.883 | 611 |  |  |  |  |
| CCC(CO)NC(=O)c1ccccc1[Se][Se]c1ccccc1C(=O)NC(CC)CO (stereo not drawn) | Not Active | Active | Not Active | 108 | Active | 0.00462 | 115 | 3.26 | Active |  |  |
| O=c1c2ccccc2[se]n1[C@H](CO)c1ccccc1 | Not Active | Active |  | 22.7 | Active | 0.0121 | 5.03 |  |  | 79 |  |
| C[C@H](NC(=O)c1ccccc1[Se][Se]c1ccccc1C(=O)N[C@@H](C)C(=O)O)C(=O)O | Not Active | Active |  | 25.9 | Active | 14.9 | 183 |  |  | 85 |  |
| COC(=O)CNC(=O)c1ccccc1[Se][Se]c1ccccc1C(=O)NCC(=O)OC | Not Active | Active | Not Active | 85 | Active | 0.00667 | 83.5 | 0.915 | Active |  |  |
| CC(C)C[C@@H](C(=O)O)n1[se]c2ccccc2c1=O | Not Active | Active |  | 95 | Active | 0.936 | 69.5 |  |  | 301 |  |
| CC(=O)NO [ACETOHYDROXAMIC ACID] | Not Active | Active |  | 96 | Active | 3.3 | 156 | 96 |  | 154 |  |
| C[C@H](c1ccccc1)n1[se]c2ccccc2c1=O | Not Active | Active | Not Active | 25.3 | Active | 0.139 | 5.04 |  |  |  |  |
| CC(C)[C@@H](C(=O)O)n1[se]c2ccccc2c1=O |  | Active |  | 38.4 | Active | 1.01 | 25.4 |  |  | 186 | 390 |
| CCC(C)[C@@H](C(=O)OC)n1[se]c2ccccc2c1=O (stereo partly drawn) | Not Active | Active |  | 25.8 | Active | 0.164 | 4.07 |  |  | 96 |  |
| O=c1[nH][se]c2ccccc12 | Not Active | Active |  | 1.28 | Active | 0.0247 | 6.92 |  |  | 48.6 |  |
| O=C(O)CCCn1[se]c2ccccc2c1=O | Not Active | Active |  | 37 | Active | 0.806 | 98 |  |  | 103 |  |
| O=C(O)CCCNC(=O)c1ccccc1[Se][Se]c1ccccc1C(=O)NCCCC(=O)O | Not Active | Active | Not Active | 35.4 | Active | 15.1 | 421 |  |  |  |  |
| O=C(O)C[C@@H](C(=O)O)n1[se]c2ccccc2c1=O | Not Active | Active |  | 319 | Active | 2.41 | 50.8 |  |  | 388 |  |
| COC(=O)[C@H](C)n1[se]c2ccccc2c1=O |  | Active |  | 19 | Active | 0.0326 | 3.91 |  |  | 75 | 75.1 |
| COC(=O)[C@@H](CC(C)C)n1[se]c2ccccc2c1=O |  | Active |  | 40.9 | Active | 0.0261 | 3.14 |  |  | 121 | 75.7 |
| O=C(O)CNC(=O)c1ccccc1[Se][Se]c1ccccc1C(=O)NCC(=O)O | Not Active | Active |  | 121 | Active | 10.3 | 358 |  |  | 163 |  |
| COC(=O)[C@H](CC(C)C)n1[se]c2ccccc2c1=O | Not Active | Active |  | 35.2 | Active | 0.0763 | 3.3 |  |  | 127 |  |
| COC(=O)Cn1[se]c2ccccc2c1=O |  | Active |  | 9.2 | Active | 0.084 | 2.12 |  |  | 108 | 3.47 |
